MrgX1 PAM = positive allosteric modulators of MrgX1, primary screen, HEK293 cells, Fluo-4 calcium flux | Mas-related G-protein coupled receptor member X1 (Homo sapiens), Q96LB2 | B-score at 10 µM | AID 588675, 2011 | FDSS; active compounds read high | 310,000 compounds, 0.63% hits;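 active = plate-corrected calcium response at least 3 library SD above typical, normal starting fluorescence, not activating the receptor alone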;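 also: compound read alongside a low EC10 to EC30 dose of BAM8-22 agonist; peak minus trough fluorescence over baseline measured at the second addition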
Target sequence (Q96LB2 whole entry, looked up): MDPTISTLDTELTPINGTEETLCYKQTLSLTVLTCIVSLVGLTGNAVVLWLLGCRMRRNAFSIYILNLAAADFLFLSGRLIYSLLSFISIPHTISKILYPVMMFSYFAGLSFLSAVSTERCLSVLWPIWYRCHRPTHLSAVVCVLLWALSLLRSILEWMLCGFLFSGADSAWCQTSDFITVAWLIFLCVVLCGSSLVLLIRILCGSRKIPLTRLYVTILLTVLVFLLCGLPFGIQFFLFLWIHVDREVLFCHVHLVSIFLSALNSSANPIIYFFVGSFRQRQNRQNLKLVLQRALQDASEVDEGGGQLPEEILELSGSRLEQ
MrgX1 antagonist = antagonists of human MrgX1 receptor, primary screen, HEK293 cells, Fluo-4 calcium flux; BAM8-22 antagonism; active compounds read low; B-score at 10 µM; 310,000 compounds, 1.3% hits; AID 588676, 2011;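 active = calcium-response B-score plate-corrected more than 3 library SD below zero, starting fluorescence within 5 deviations, no agonist response on first addition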;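 also: peak minus trough fluorescence over baseline after final BAM8-22 challenge near maximal dose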
RGS4 inh = RGS4 inhibitors, primary screen, cell-based, HEK293 M3R inducible RGS4, calcium flux. Regulator of G-protein signaling 4 (Homo sapiens), P49798. Fluo-4 calcium flux; active compounds read high; triggered by carbachol at its EC20. 310,000 compounds, 0.45% hits. B-score at 10 µM. AID 463165, 2010;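 active = B-score, a plate-corrected calcium signal, over three deviations above library mean, with baseline fluorescence within five deviations of library mean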;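 also: RGS4 expression induced by doxycycline in cells with stable M3 receptor; B-score is computed from the integrated fluorescence ratio over baseline after carbachol; higher B-score means a larger calcium signal and so more RGS4 inhibition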
Target sequence (P49798 whole entry, looked up): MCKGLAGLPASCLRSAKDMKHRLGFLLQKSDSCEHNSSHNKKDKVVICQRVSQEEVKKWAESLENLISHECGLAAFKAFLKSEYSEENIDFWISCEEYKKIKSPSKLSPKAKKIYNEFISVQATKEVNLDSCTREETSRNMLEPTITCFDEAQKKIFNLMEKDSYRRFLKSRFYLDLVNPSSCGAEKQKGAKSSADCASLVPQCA
MrgX1 agonist = agonists of human MrgX1 receptor, primary screen, HEK293 cells, Fluo-4 calcium flux | 310,000 compounds, 0.44% hits | B-score at 10 µM | AID 588627, 2011 | Fluo-4 calcium fluorescence, agonist mode; active compounds read high | Mas-related G-protein coupled receptor member X1 (Homo sapiens), Q96LB2;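 active = calcium response B-score plate-corrected fluorescence ratio at least 3 library SD, with starting fluorescence B-score inside 5 SD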
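Assay system: stable human MrgX1 HEK293 cell line. Quantity: 15,000 cells per well. Schedule: cells plated overnight, dye loaded 0.5 h 37 °C, 0.5 h room temperature. Detection: Fluo-4 NW calcium-flux fluorescence, kinetic read. Read-out basis: peak-minus-minimum fluorescence over baseline, converted to B scores. Control set: positive and negative control wells on each plate.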
RGS4 act = RGS4 potentiators or activators, primary screen, cell-based, HEK293 M3R inducible RGS4, calcium flux | carbachol calcium flux Fluo4; active compounds read low | B-score at 10 µM | 310,000 compounds, 0.92% hits;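 active = B-score of the integrated calcium signal more than 4 SD below the library mean, with starting fluorescence not abnormally high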;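 also: negative B-score means reduced calcium response which marks RGS4 activation or potentiation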
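Test system: HEK293 cells with stable M3R and inducible RGS4; also added: carbachol at ECmax as muscarinic agonist stimulus; schedule: dye loading 30 min 37 °C, buffer rest 30 min RT; technique: kinetic calcium fluorescence imaging with Fluo4-AM dye, 2 µM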
RGS4 inh valid = enhanced carbachol calcium response, M3R/RGS4 cells, RGS4 inhibitor project, cell-based, validation screen, HEK293 M3R/RGS4, calcium flux | AID 492999, 2010 | calcium response, % at 10 µM | shares compounds with RGS4 inh | carbachol calcium Fluo-4 fluorescence; carbachol added at its EC20; 0 = buffer wells, 100 = carbachol control | 1,700 compounds, 65% hits;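 active = duplicate-averaged calcium response above the buffer-only control mean plus 5 SD of those controls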;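 also: integrated fluorescence ratio F max minus min over baseline F0; higher response in RGS4-induced cells means RGS4 inhibition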
RGS4 uninduced = carbachol calcium response in non-induced M3R cells, confirmation, counter-screen for RGS4 inhibitor project, cell-based, HEK293 M3R. AID 493000, 2010. shares compounds with RGS4 inh. carbachol calcium Fluo-4; submaximal (EC20) carbachol stimulus; buffer wells 0%, carbachol control wells 100%. activity (percent), % at 10 µM. 1,900 compounds, 20% hits; call rule not given here;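 also: RGS4 induction absent so cells express M3R without RGS4; higher means more calcium signal and flags a non-specific hit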
M3R basal Ca ctr = second RGS4 inhibitor counter-screen in uninduced cells lacking carbachol; shares compounds with RGS4 inh; HEK293 M3R/RGS4 non-induced, Fluo-4 calcium, no carbachol; normalised: buffer wells 0%, carbachol wells 100%; calcium response (agonist-mode artifact), % at 10 µM; 1,900 compounds, 22% hits; AID 493001;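 active = duplicate-averaged calcium rise in uninduced cells above buffer wells' mean plus 5 SD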
Large screens that a line does not name were inactive (follow-up assays come after a bar, where shown). This is a sample that favours compounds with a hit; in the whole collection about 3.5% have one here.

O=C(Nc1ccc2ccccc2c1)C(=O)C1C(=O)Nc2ccccc21 (stereo not drawn)	MrgX1 PAM 6.9, RGS4 inh 8.1 | RGS4 inh valid 12% | RGS4 uninduced inactive | M3R basal Ca ctr inactive
Cc1ccc(/C=C/C(=O)N2CC(C)CC(C)C2)o1 (stereo not drawn)	RGS4 inh 19 | RGS4 inh valid 31% | RGS4 uninduced inactive | M3R basal Ca ctr inactive
CCCC(=O)Nc1cccc(NC(=O)c2ccc3c(c2)OCO3)c1	none | RGS4 inh valid inactive | RGS4 uninduced inactive | M3R basal Ca ctr inactive
Cn1cc(C=C2C(=O)OC3(CCCCC3)OC2=O)c2ccccc21	none
C/C(=N\O)C(=O)Nc1ccccc1	none
CC1=NN2C(=N)/C(=C\c3ccc(SCc4ccccc4)o3)C(=O)N=C2S1	none
COc1nc(Nc2cccc(C)c2)nc(N2CCCCC2)n1	none | RGS4 inh valid inactive | RGS4 uninduced inactive | M3R basal Ca ctr inactive
COc1ccc(/C=N/NC(=O)CCC(=O)Nc2ccccc2)cc1OC	none
C=CCOc1c(Br)cc(CNc2ccc(NC(=O)C(C)C)c(OC)c2)cc1OCC	none
Cc1cccc(OCCCC(=O)N2CCCCCC2)c1C	none
CCOc1cc(/C=C2\CN(CC)C/C(=C\c3ccc(O)c(OCC)c3)C2=O)ccc1O	RGS4 inh 12, MrgX1 agonist 27 | RGS4 inh valid 48% | RGS4 uninduced 36% | M3R basal Ca ctr 12%
Cc1onc(-c2ccccc2)c1C(=O)N/N=C/c1c(F)cccc1Cl	none
CC(=O)/C(=C/c1ccccc1)C(=O)Nc1ccccc1C	RGS4 inh 28 | RGS4 inh valid 64% | RGS4 uninduced 64% | M3R basal Ca ctr inactive
Cn1c(SCC(=O)N2CCOCC2)nnc1-c1ccco1	none
COc1ccc(CC(=O)Nc2cccc(-c3nnc(-c4ccco4)o3)c2)cc1	none
CSc1nnc(SCC2=NNC(=O)SC2)s1	none
O=C(O)c1ccc(/C=C/C(=O)c2ccc3c(c2)OCCCO3)cc1	RGS4 inh 14 | RGS4 inh valid 47% | RGS4 uninduced inactive | M3R basal Ca ctr inactive
CN(Cc1ccccc1Cl)C(=O)C1CCC(=O)N(C2CCCCCC2)C1 (stereo not drawn)	none (no result: MrgX1 PAM, MrgX1 antagonist, MrgX1 agonist)
CC(CCc1ccccc1)NC(=O)N1CCOCC1 (stereo not drawn)	none
CCOC(=O)c1c(-c2ccccc2)csc1NC(=O)CSc1nc(N)cc(N)n1	RGS4 inh 5.5 | RGS4 inh valid 6.0% | RGS4 uninduced inactive | M3R basal Ca ctr inactive
Cc1ccc2cc(CN(C(=O)c3ccco3)c3ccccc3)c(=O)[nH]c2c1	RGS4 inh 5.4 | RGS4 inh valid inactive | RGS4 uninduced inactive | M3R basal Ca ctr inactive
CSCCC(NS(=O)(=O)c1ccc(C)cc1)C(=O)NC1CCCCC1 (stereo not drawn)	none | RGS4 inh valid inactive | RGS4 uninduced inactive | M3R basal Ca ctr inactive
COc1ccc(C2=Nn3c(nnc3-c3cccnc3)SC2)cc1OC	none | RGS4 inh valid inactive | RGS4 uninduced inactive | M3R basal Ca ctr inactive
CSCCC(NS(=O)(=O)c1ccc(C)cc1)C(=O)NC1CCCCCC1 (stereo not drawn)	none | RGS4 uninduced inactive | M3R basal Ca ctr inactive
CC(=O)/C=C/n1c(=S)oc2ccccc21	RGS4 inh 10 | RGS4 inh valid 21% | RGS4 uninduced inactive | M3R basal Ca ctr 7.0%
CC(Nc1nc(-c2ccc(Cl)cc2)cs1)c1nc2cc(Cl)c(N3CCCCC3)cc2n1CCOCCO (stereo not drawn)	none | RGS4 uninduced inactive | M3R basal Ca ctr inactive
